According to ChEMBL document CHEMBL1944534, “New heterocyclic compounds from 1,2,4-triazole and 1,3,4-thiadiazole class bearing diphenylsulfone moieties. Synthesis, characterization and antimicrobial activity evaluation” (2012):
≈ marks a conversion by molar mass, not a printed value.

Assays:
Format in all cases: functional
[1] = tested on: Candida parapsilosis; test: Antifungal activity against Candida parapsilosis ATCC 22019 after 48 hrs by broth microdilution method; conditions: Lodderomyces parapsilosis, ATCC 22019, 48 h
How it was run: (§1)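 Two-fold dilutions (1/2 to 1/1024) of a 2048 µg/mL DMSO stock made in Sabouraud broth. Yeast inoculum from colonies of 24 h Sabouraud dextrose agar culture, 0.5 McFarland, diluted in sterile water to 10^5 CFU/mL and added in equal volume to broth. Incubated 37 °C, 24 h (C. albicans) or 48 h (C. parapsilosis). MIC read by eye as lowest concentration without turbidity or growth button. Run in duplicate.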

[2] = tested on: Pseudomonas aeruginosa; test: Antibacterial activity against Pseudomonas aeruginosa ATCC 27853 after 20 hrs by broth microdilution method; conditions: ATCC 27853, 20 h
How it was run: (§2)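 MIC by two-fold dilution series (1/2 to 1/1024) of a 2048 µg/mL DMSO stock in cation-adjusted Müller-Hinton broth. Inoculum from colonies of 24 h Columbia blood agar culture, adjusted to 0.5 McFarland, diluted to 1 × 10^6 CFU/mL and added 1:1 to compound broth. Incubated 37 °C, 20 h. MIC is the lowest concentration with no turbidity or growth button, read by eye. Run in duplicate.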

[3] = tested on: Bacillus cereus; test: Antibacterial activity against Bacillus cereus ATCC 13061 after 20 hrs by broth microdilution method; conditions: ATCC 13061, 20 h; how it was run: as §2
[4] = tested on: Candida albicans; test: Antifungal activity against Candida albicans ATCC 90028 after 24 hrs by broth microdilution method; conditions: ATCC 90028, 24 h; how it was run: as §1
[5] = tested on: Enterobacter cloacae; test: Antibacterial activity against Enterobacter cloacae ATCC 49141 after 20 hrs by broth microdilution method; conditions: ATCC 49141, 20 h; how it was run: as §2
[6] = tested on: Staphylococcus aureus; test: Antibacterial activity against Staphylococcus aureus ATCC 25923 after 20 hrs by broth microdilution method; conditions: ATCC 25923, 20 h; how it was run: as §2
[7] = tested on: Escherichia coli; test: Antibacterial activity against Escherichia coli ATCC 25922 after 20 hrs by broth microdilution method; conditions: ATCC 25922, 20 h; how it was run: as §2
[8] = tested on: Acinetobacter baumannii; test: Antibacterial activity against Acinetobacter baumannii ATCC 19606 after 20 hrs by broth microdilution method; conditions: ATCC 19606 = CIP 70.34 = JCM 6841, 20 h; how it was run: as §2

Compound	MIC [1] [µg/mL]	MIC [2] [µg/mL]	MIC [3] [µg/mL]	MIC [4] [µg/mL]	MIC [5] [µg/mL]	MIC [6] [µg/mL]	MIC [7] [µg/mL]	MIC [8] [µg/mL]
OC(Cn1cncn1)(Cn1cncn1)c1ccc(F)cc1F [FLUCONAZOLE]	2 (≈ 6.53 µM)	–	–	–	–	–	–	–
O=C(NNC(=S)Nc1ccc(OC(F)(F)F)cc1)c1ccc(S(=O)(=O)c2ccc(Br)cc2)cc1	64 (≈ 111 µM)	64 (≈ 111 µM)	32 (≈ 55.7 µM)	64 (≈ 111 µM)	128 (≈ 223 µM)	512 (≈ 891 µM)	128 (≈ 223 µM)	64 (≈ 111 µM)
COc1cc(Nc2nnc(-c3ccc(S(=O)(=O)c4ccc(Br)cc4)cc3)s2)cc(OC)c1OC	64 (≈ 114 µM)	64 (≈ 114 µM)	16 (≈ 28.4 µM)	64 (≈ 114 µM)	128 (≈ 228 µM)	512 (≈ 910 µM)	64 (≈ 114 µM)	32 (≈ 56.9 µM)
O=S(=O)(c1ccc(Br)cc1)c1ccc(-c2nnc(Nc3ccc(OC(F)(F)F)cc3)s2)cc1	64 (≈ 115 µM)	64 (≈ 115 µM)	32 (≈ 57.5 µM)	128 (≈ 230 µM)	128 (≈ 230 µM)	512 (≈ 920 µM)	128 (≈ 230 µM)	32 (≈ 57.5 µM)
COc1cc(NC(=S)NNC(=O)c2ccc(S(=O)(=O)c3ccc(Br)cc3)cc2)cc(OC)c1OC	64 (≈ 110 µM)	64 (≈ 110 µM)	16 (≈ 27.6 µM)	64 (≈ 110 µM)	128 (≈ 221 µM)	128 (≈ 221 µM)	128 (≈ 221 µM)	32 (≈ 55.1 µM)
COc1cc(-n2c(-c3ccc(S(=O)(=O)c4ccc(Br)cc4)cc3)n[nH]c2=S)cc(OC)c1OC	16 (≈ 28.4 µM)	64 (≈ 114 µM)	8 (≈ 14.2 µM)	64 (≈ 114 µM)	128 (≈ 228 µM)	128 (≈ 228 µM)	128 (≈ 228 µM)	32 (≈ 56.9 µM)
COc1cc(-n2c(-c3ccc(S(=O)(=O)c4ccccc4)cc3)n[nH]c2=S)cc(OC)c1OC	32 (≈ 66.2 µM)	64 (≈ 132 µM)	16 (≈ 33.1 µM)	64 (≈ 132 µM)	128 (≈ 265 µM)	128 (≈ 265 µM)	128 (≈ 265 µM)	32 (≈ 66.2 µM)
COc1cc(NC(=S)NNC(=O)c2ccc(S(=O)(=O)c3ccccc3)cc2)cc(OC)c1OC	64 (≈ 128 µM)	64 (≈ 128 µM)	16 (≈ 31.9 µM)	64 (≈ 128 µM)	128 (≈ 255 µM)	128 (≈ 255 µM)	128 (≈ 255 µM)	32 (≈ 63.8 µM)
O=S(=O)(c1ccccc1)c1ccc(-c2n[nH]c(=S)n2-c2ccc(OC(F)(F)F)cc2)cc1	64 (≈ 134 µM)	64 (≈ 134 µM)	32 (≈ 67 µM)	128 (≈ 268 µM)	128 (≈ 268 µM)	256 (≈ 536 µM)	128 (≈ 268 µM)	32 (≈ 67 µM)
NCC[C@H](O)C(=O)N[C@@H]1C[C@H](N)[C@@H](O[C@H]2O[C@H](CN)[C@@H](O)[C@H](O)[C@H]2O)[C@H](O)[C@H]1O[C@H]1O[C@H](CO)[C@@H](O)[C@H](N)[C@H]1O [AMIKACIN]	–	2 (≈ 3.42 µM)	–	–	–	2 (≈ 3.42 µM)	2 (≈ 3.42 µM)	–
COc1cc(Nc2nnc(-c3ccc(S(=O)(=O)c4ccccc4)cc3)s2)cc(OC)c1OC	64 (≈ 132 µM)	64 (≈ 132 µM)	16 (≈ 33.1 µM)	64 (≈ 132 µM)	128 (≈ 265 µM)	512 (≈ 1060 µM)	128 (≈ 265 µM)	32 (≈ 66.2 µM)
O=S(=O)(c1ccc(Br)cc1)c1ccc(-c2n[nH]c(=S)n2-c2ccc(OC(F)(F)F)cc2)cc1	64 (≈ 115 µM)	64 (≈ 115 µM)	32 (≈ 57.5 µM)	128 (≈ 230 µM)	256 (≈ 460 µM)	512 (≈ 920 µM)	256 (≈ 460 µM)	32 (≈ 57.5 µM)
O=C(NNC(=S)Nc1ccc(OC(F)(F)F)cc1)c1ccc(S(=O)(=O)c2ccccc2)cc1	64 (≈ 129 µM)	64 (≈ 129 µM)	32 (≈ 64.6 µM)	64 (≈ 129 µM)	128 (≈ 258 µM)	256 (≈ 517 µM)	128 (≈ 258 µM)	64 (≈ 129 µM)
O=S(=O)(c1ccccc1)c1ccc(-c2nnc(Nc3ccc(OC(F)(F)F)cc3)s2)cc1	64 (≈ 134 µM)	64 (≈ 134 µM)	32 (≈ 67 µM)	64 (≈ 134 µM)	128 (≈ 268 µM)	512 (≈ 1070 µM)	128 (≈ 268 µM)	32 (≈ 67 µM)
